Molecular target: Amyloid-beta precursor protein (Homo sapiens, UniProt P05067)
Experiment: Binding affinity to human amyloid beta (1 to 42) fibril by fluorescence intensity assay
Procedure, shortened: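 Fibrils grown from human insulin (3 mg/mL, Tris-HCl 50 mM pH 3), E. coli-expressed human α-syn (3 mg/mL, pH 7.4) or Aβ(1–42) (0.5 mg/ml, 1% NH4OH). Fibril level taken as supernatant protein depletion. Plate-reader intensity read at each ligand's maximal excitation/emission wavelengths, dye blanks subtracted. Kd from single-site saturation fit.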

Amyloid-beta precursor protein, sequence (P05067 whole entry): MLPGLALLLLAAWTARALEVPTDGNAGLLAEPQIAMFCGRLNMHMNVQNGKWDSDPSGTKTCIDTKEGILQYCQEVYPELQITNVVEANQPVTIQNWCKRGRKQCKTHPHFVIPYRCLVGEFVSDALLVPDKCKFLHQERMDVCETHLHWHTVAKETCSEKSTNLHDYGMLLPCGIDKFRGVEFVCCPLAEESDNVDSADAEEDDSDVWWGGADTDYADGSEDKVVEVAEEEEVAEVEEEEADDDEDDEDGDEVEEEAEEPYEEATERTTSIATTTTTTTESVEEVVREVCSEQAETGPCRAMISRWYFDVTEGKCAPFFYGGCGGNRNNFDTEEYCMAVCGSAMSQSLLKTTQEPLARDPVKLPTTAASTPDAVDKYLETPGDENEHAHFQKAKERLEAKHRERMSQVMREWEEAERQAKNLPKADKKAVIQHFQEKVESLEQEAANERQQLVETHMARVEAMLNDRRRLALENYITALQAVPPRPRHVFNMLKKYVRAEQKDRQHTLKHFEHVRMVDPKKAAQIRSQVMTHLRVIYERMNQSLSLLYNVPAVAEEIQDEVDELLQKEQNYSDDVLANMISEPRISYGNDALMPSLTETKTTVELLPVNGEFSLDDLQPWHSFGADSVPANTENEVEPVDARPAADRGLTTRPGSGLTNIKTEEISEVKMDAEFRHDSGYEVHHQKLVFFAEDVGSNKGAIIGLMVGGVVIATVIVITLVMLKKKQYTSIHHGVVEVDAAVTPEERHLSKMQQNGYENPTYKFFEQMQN

Structure (SMILES)	Kd [nM]
CN(CCF)c1ccc(/C=C/c2nc3ccccc3s2)cc1	91
CN(CCF)c1ccc(/C=C\c2nc3ccccc3o2)cc1	167
CN(CCF)c1ccc(/C=C/c2nc3ccccc3n2C)cc1	192
CN(CCF)c1ccc(/C=C/c2nc3ccccc3o2)cc1	222
CN(CCF)c1ccc(/C=C\c2nc3ccccc3s2)cc1	42
CN(CCF)c1ccc(/C=C\c2nc3ccccc3n2C)cc1	286
CN(CCF)c1ccc(/C=C/c2nc3ccccc3[nH]2)cc1	278
